Source: ChEMBL document CHEMBL3120069, “Chemical genetics-based discovery of indole derivatives as HCV NS5B polymerase inhibitors” (Eur J Med Chem, 2014)

Tests used:
[1] = system: Hepatitis C virus; assay: Antiviral activity against Hepatitis C virus Con1 Bart79I genotype 1b expressing YFP infected in human Huh7.5 cells assessed as inhibition of NS5A S2204I mutant synthesis after 120 hrs by FACS analysis; assay type: functional, organism-based; settings: subtype 1b Con1 Bart79I
In short: (§1)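 Huh7.5 cells stably carrying Bart79I-YFP subgenomic replicon (G418 selection), treated with DMSO or compound. Dose series over 5 days (120 h), or 10 M with sampling at 24, 48, 72 h. Cells washed, resuspended in PBS, and NS5A-YFP-positive cells counted by FACS. EC50 and T1/2 taken from response curves.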

[2] = system: Hepatitis C virus; assay: Antiviral activity against Hepatitis C virus JFH-1 J6 genotype 2a infected in human Huh7.5 cells assessed as time required for reducing viral RNA level by half at 10 uM by luciferase reporter gene assay; assay type: functional, organism-based; settings: Hepacivirus hominis, subtype 2a JFH1 J6, Huh-7
In short: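 Rluc-J6/JFH1 RNA-transfected Huh7.5 cells given 10 µM compound; renilla luciferase and cell viability measured at 24, 48, 72 h. T1/2 for halving replication taken from the time-response curve.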

[3] = system: Hepatitis C virus; assay: Antiviral activity against Hepatitis C virus JFH-1 J6 genotype 2a infected in human Huh7.5 cells assessed as time required for reducing viral RNA level by half at 10 uM by real time qRT-PCR analysis; assay type: functional, organism-based; settings: Hepacivirus hominis, subtype 2a JFH1 J6, Huh-7
In short: (§2)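 J6/JFH1 RNA-transfected Huh7.5 cells held at 10 µM compound for increasing periods; HCV and host GAPDH RNA measured by real-time qRT-PCR. Triplicates, mean ± SD; T1/2 for halving viral RNA from the time-response curve.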

[4] = Selectivity index, ratio of CC50 for human Huh7.5 cells to EC50 for Hepatitis C virus JFH-1 J6 genotype 2a infected in human Huh7.5 cells; assay type: toxicity, cell-based, Huh-7; settings: read-out: Ratio CC50/EC50
[5] = system: Hepatitis C virus; assay: Antiviral activity against Hepatitis C virus Con1 Bart79I genotype 1b expressing YFP infected in human Huh7.5 cells assessed as NS5A S2204I mutant synthesis at 10 uM after 72 hrs by FACS analysis (reference value: 52.2%); assay type: functional, Hepacivirus hominis, subtype 1b Con1 Bart79I, Huh-7; in short: as §1
[6] = Inhibition of recombinant HCV N-terminal hexahistidine-tagged NS5B Cdelta21 RdRp expressed in Escherichia coli assessed as incorporation of [alpha-32P]-UTP in RNA after 2 hrs by autoradiographic analysis; design: species or system Hepacivirus hominis
In short: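 N-terminal His6-tagged recombinant HCV NS5B from E. coli, primer-dependent elongation with poly(A) template (1 µg) and oligo(U)20 (10 pmol). Buffer: 50 mM Tris-HCl pH 7.5, 50 mM NaCl, 100 mM K glutamate, 2 mM MgCl2, 1 mM DTT, RNase inhibitor, UTP plus [α-³²P]UTP. Increasing compound concentrations; IC50 from dose-response curve.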

[7] = system: Hepatitis C virus; assay: Antiviral activity against Hepatitis C virus Con1 Bart79I genotype 1b infected in human Huh7.5 cells assessed as time required for reducing NS5A S2204I mutant level by half at 10 uM by Western blot analysis; assay type: functional, organism-based; settings: Hepacivirus hominis, subtype 1b Con1 Bart79I, Huh-7
In short: (§3)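 Bart79I replicon Huh7.5 cells, 1.5×10⁵/well, treated with DMSO or compound. Dose series for 5 days (120 h), or 10 M for 24, 48, 72 h. Lysed in RIPA with protease inhibitors and protein quantified by Bradford. NS5A and β-actin measured by Western blot, with NS5A normalized to β-actin. EC50 and T1/2 taken from response curves.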

[8] = Cytotoxicity against human Huh7.5 cells assessed as cell viability after 72 hrs by MTT assay; assay type: cell-based, Huh-7
[9] = system: Hepatitis C virus; assay: Antiviral activity against Hepatitis C virus Con1 Bart79I genotype 1b expressing YFP infected in human Huh7.5 cells assessed as NS5A S2204I mutant synthesis at 10 uM after 24 hrs by FACS analysis (reference value: 52.2%); assay type: functional, Hepacivirus hominis, subtype 1b Con1 Bart79I, Huh-7; in short: as §1
[10] = system: Hepatitis C virus; assay: Antiviral activity against Hepatitis C virus Con1 Bart79I genotype 1b expressing NS5A S2204I mutant infected in human Huh7.5 cells assessed as time required for reducing viral RNA level by half at 10 uM by real time qRT-PCR analysis; assay type: functional, organism-based; settings: Hepacivirus hominis, subtype 1b Con1 Bart79I, Huh-7
In short: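 Huh7.5 cells stably carrying Bart79I genotype 1b subgenomic replicon (G418 750 mg/ml selection, 3 weeks), 3×10⁵ cells/well with DMSO or compound. Dose series over 72 h, or 10 M for increasing periods. Viral and host GAPDH RNA measured by real-time qRT-PCR. EC50 and T1/2 taken from response curves of triplicate experiments.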

[11] = system: Hepatitis C virus; assay: Antiviral activity against Hepatitis C virus Con1 Bart79I genotype 1b infected in human Huh7.5 cells assessed as inhibition of NS5A S2204I mutant synthesis after 120 hrs by Western blot analysis; assay type: functional, organism-based; settings: subtype 1b Con1 Bart79I; in short: as §3
[12] = system: Hepatitis C virus; assay: Antiviral activity against Hepatitis C virus JFH-1 J6 genotype 2a infected in human Huh7.5 cells assessed as inhibition of viral RNA replication at 10 uM by real time qRT-PCR analysis; assay type: functional, organism-based; settings: Hepacivirus hominis, subtype 2a JFH1 J6, Huh-7, TDE = time-dependent effect; in short: as §2
[13] = system: Hepatitis C virus; assay: Antiviral activity against Hepatitis C virus Con1 Bart79I genotype 1b expressing YFP infected in human Huh7.5 cells assessed as time required for reducing viral core level by half at 10 uM by FACS analysis; assay type: functional, organism-based; settings: Hepacivirus hominis, subtype 1b Con1 Bart79I, Huh-7, in the assay text read “viral NS5A-YFP level” for “viral core level”
In short: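 Huh7.5 cells stably carrying Bart79I-YFP subgenomic replicon (G418 750 mg/ml selection), exposed to compound at 10 µM; cells harvested at 24, 48, 72 h, washed, resuspended in PBS, NS5A-YFP-positive cell percentage read by FACS. T1/2 taken from the time-response curve.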

[14] = system: Hepatitis C virus; assay: Antiviral activity against Hepatitis C virus Con1 Bart79I genotype 1b expressing YFP infected in human Huh7.5 cells assessed as NS5A S2204I mutant synthesis at 2 uM after 120 hrs by FACS analysis (reference value: 66%); assay type: functional, Hepacivirus hominis, subtype 1b Con1 Bart79I, Huh-7; in short: as §1
[15] = system: Hepatitis C virus; assay: Antiviral activity against Hepatitis C virus JFH-1 J6 genotype 2a infected in human Huh7.5 cells assessed as time required for reducing viral core level by half at 10 uM by Western blot analysis; assay type: functional, organism-based; settings: Hepacivirus hominis, subtype 2a JFH1 J6, Huh-7
In short: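 J6/JFH1 RNA-transfected Huh7.5 cells on 10 µM compound, lysed at 24, 48, 72 h. HCV core and β-actin probed by Western blot, core intensity normalised to β-actin; T1/2 from the time-response curve.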

[16] = system: Hepatitis C virus; assay: Antiviral activity against Hepatitis C virus Con1 Bart79I genotype 1b expressing YFP/NS5A S2204I mutant infected in human Huh7.5 cells assessed as inhibition of viral RNA replication after 72 hrs by real time qRT-PCR analysis; settings: subtype 1b Con1 Bart79I, Huh-7, 72 h
[17] = system: Hepatitis C virus; assay: Antiviral activity against Hepatitis C virus Con1 Bart79I genotype 1b expressing YFP infected in human Huh7.5 cells assessed as NS5A S2204I mutant synthesis at 10 uM after 48 hrs by FACS analysis (reference value: 52.2%); assay type: functional, Hepacivirus hominis, subtype 1b Con1 Bart79I, Huh-7; in short: as §1

## C/C(=C\c1c[nH]c2ccc(C#N)cc12)C(=O)Nc1ccc(C(C)(C)C)cc1
[1]; Hepacivirus hominis, Huh-7
  inhibition: Dose-dependent effect
[1]; Huh-7, 120 h
  EC50: 1.03 µM
[2]
  T1/2: 16.4 h
[3]
  T1/2: 17.2 h
[4]
  selectivity ratio: 56.9
[5]
  Activity: 0.6%
[6]
  IC50: 0.292 µM
[7]
  T1/2: 31.7 h
[8]
  CC50 at 72 h: 61.8 µM
[9]
  Activity: 32.2%
[10]
  T1/2: 31.5 h
[11]; Hepacivirus hominis, Huh-7
  inhibition: Dose-dependent effect
[11]; Huh-7, 120 h
  EC50: 2.5 µM
[12]
  inhibition: tde
[13]
  T1/2: 31.8 h
[14]
  Activity: 4.2%
[15]
  T1/2: 19.6 h
[16]
  EC50: 4.77 µM
[17]
  Activity: 11.8%
